Most compounds without a hit are left out; they make up all but 3.9% or so of the library.
HEK293 NFkB inh – inhibitors of the PMA/ionomycin-induced NF-kB reporter in HEK293 cells; HEK-293 NF-kB luciferase reporter, luminescence; inhibition, % at 3 µM; 0.21% of 62,000 active; AID 465;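 active = inhibition above the mean of all tested compounds plus 3 SD, cut at about 40% in these data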
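System: NF-kB luciferase reporter HEK-293 cells | Replication: Single test | Control set: DMSO vs reference inhibitor | Evaluation: % inhibition | Schedule: 1 h pretreatment, 16 h stimulation, 37 °C | Probe or stimulus: PMA with ionomycin | Compound dosing: One dose, 3 µM | Detection: Luciferase luminescence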
RORa activator – activators of human nuclear receptor RORA; AID 560; activation, % at 10 µM; CHO-K1 Gal4-RORA LBD luciferase reporter, luminescence; percent increase over mock-subtracted basal signal; 1.5% of 65,000 active;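 active = activation above the mean of all tested compounds plus 3 SD, cut at about 49% in these data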
Target sequence (P35398 whole entry, looked up, the tested form may be a part): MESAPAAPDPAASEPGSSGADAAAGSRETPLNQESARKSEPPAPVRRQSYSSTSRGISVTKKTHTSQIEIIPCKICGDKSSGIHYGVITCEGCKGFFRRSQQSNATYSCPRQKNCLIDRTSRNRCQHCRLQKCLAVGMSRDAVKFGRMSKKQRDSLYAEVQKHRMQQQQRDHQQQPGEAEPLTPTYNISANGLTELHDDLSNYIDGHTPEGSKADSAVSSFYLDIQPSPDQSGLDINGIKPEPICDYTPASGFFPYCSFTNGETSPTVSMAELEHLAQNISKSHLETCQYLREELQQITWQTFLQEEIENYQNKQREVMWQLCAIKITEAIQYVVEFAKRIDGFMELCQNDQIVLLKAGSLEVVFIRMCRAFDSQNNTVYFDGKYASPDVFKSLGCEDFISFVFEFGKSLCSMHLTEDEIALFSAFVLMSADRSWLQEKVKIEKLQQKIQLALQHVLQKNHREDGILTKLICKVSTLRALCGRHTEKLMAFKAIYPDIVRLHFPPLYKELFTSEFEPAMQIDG
SF1 activator – activators of human nuclear receptor SF-1; Q13285; CHO-K1 Gal4-SF-1 LBD luciferase reporter; % increase over DMSO SF-1-specific signal; activation, % at 10 µM; 1.9% of 65,000 active;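 active = activation above the mean activation of all tested compounds plus 3 SD, cut at about 50% in these data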
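Material: Transient Gal4-SF-1 LBD reporter, CHO-K1 | Input: 4,000 cells/well | Dosing: One dose, 10 µM compound, 1% DMSO | Incubation: 20 h compound treatment, 37 °C | Detection: SteadyLite luciferase luminescence | Evaluation: Percent activation relative to DMSO median and mock-transfected background | Benchmarks: DMSO-treated SF-1-transfected cells as negative, DMSO-treated mock-transfected cells lacking SF-1 as background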
Jurkat viability – cytotoxicity toward Jurkat cells; 1.2% of 56,000 active; inhibition, % at 4 µM; AID 463; Jurkat E6.1 viability, ATP luminescence, 48 h;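 active = inhibition above the mean inhibition of all tested compounds plus 3 SD, cut at about 28% in these data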
Numbers stand for hits; . = inactive; / = no result given.

SMILES	HEK293 NFkB inh	RORa activator	SF1 activator	Jurkat viability
CC(C)OC(=O)CCC1(C(=O)O)CCC(=O)NC1 (stereo unspecified)	.	.	.	.
O=C(NCCn1ccc2ccccc21)c1ccc(S(=O)(=O)N2CCOCC2)cc1	.	.	.	.
CCN1C=C(Cc2cccs2)C2=C(C1)C(c1cccs1)C(C#N)=C(N)O2 (stereo unspecified)	.	.	.	.
Cc1ccccc1S(=O)(=O)Cc1ccc(C(=O)N2CCN(c3cccc(C)c3C)CC2)o1	.	.	.	93.4
Cc1nc(/N=C\N(C)C)sc1C(=O)Nc1ccccc1	.	52.0	.	.
CCCN1C(=O)c2ccccc2NC1c1ccc(OC)cc1O (stereo unspecified)	.	.	.	36.4
CCOc1cc(C2NC(=O)NC(C)=C2C(=O)OCc2ccccc2)ccc1O (stereo unspecified)	.	.	.	.
CCOC(=O)Cc1cc(=O)[nH]c(Nc2nc3ccccc3o2)n1	.	49.5	.	.
Cc1nnc(NC(=O)Nc2cccc(Cl)c2)s1	.	.	.	.
O=C(CSc1ncnc2sc3c(c12)CCCC3)c1ccco1	.	.	.	.
Cc1nc2cc(NC(=O)NCCC3=CCCCC3)ccc2o1	.	72.8	.	.
COc1cc(OC)c(NC2c3ccccc3C(=O)N2c2cc(C)ccn2)cc1Cl (stereo unspecified)	.	84.0	.	.
CCC(C)N1CC(O)=C(c2nc3ccccc3[nH]2)C1=N (stereo unspecified)	.	.	.	.
CN(C)c1nc(C(=O)Nc2ccccc2)nc(N(C)C)n1	.	.	.	.
CCCCNC(=O)c1nnn(-c2ccccc2)c1N	.	.	66.6	.
CCCCNC(=O)CC(=O)Nc1ccccc1C(=O)O	.	.	.	.
Cc1cccc(NC(=O)Nc2ccc(C#N)cc2)n1	.	.	.	.
Cc1ccccc1S(=O)(=O)Cc1ccc(C(=O)N2CC(C)CC(C)C2)o1 (stereo unspecified)	.	.	.	.
CC(=O)Nc1nc2cc3c(cc2s1)OCO3	.	71.8	.	.
CCc1ccccc1NC(=O)c1cnc2n(c1=O)CCS2	.	.	.	.
CCn1c(SCc2nc3ccccc3s2)nnc1-c1cccs1	.	.	.	.
COc1ccc(NC2c3ccccc3C(=O)N2c2cccnc2)cc1Cl (stereo unspecified)	.	.	.	.
CCCOC(=O)c1ccc(NC(=O)c2ccoc2C)cc1	.	.	63	.
c1ccc(-c2csc3ncn4cnnc4c23)cc1	.	.	.	.
O=C(CCCc1cccs1)Nc1nc2c(s1)CCCC2	.	.	73.2	.
SMILES	HEK293 NFkB inh	RORa activator	SF1 activator	Jurkat viability
CC(=O)Oc1ccc(NC(=O)CSc2ccccc2)cc1	.	.	.	.
O=C(NCc1ccco1)c1ccc2ccccc2c1	.	67.5	.	.
Cc1cc(NC(=O)CSc2nc(-c3ccco3)cc(C(F)(F)F)n2)no1	.	.	.	59
N#Cc1ccc(CN2CCN(C(=O)c3ccccc3)CC2)c(Cl)c1	.	.	.	.
CCc1ccccc1N1C[C@@]23C=C[C@@H](O2)C(C(=O)OCC(C)C)[C@H]3C1=O (stereo partly specified)	.	.	.	.
COc1ccc(-c2cc(-c3ccc(OC)cc3)[nH]n2)cc1	.	65.3	.	.
O=C(C1CC(c2ccc(F)cc2)=NO1)N1CCCCC1 (stereo unspecified)	.	.	54.6	.
O=C(NCCCn1ccnc1)c1ccncc1	.	.	.	.
O=C(COc1ncnc2ccccc12)c1ccc2c(c1)OCCO2	.	.	58.5	.
COC(=O)c1cccc(NC(=O)CSc2nnnn2C)c1	.	.	.	.
O=C(COc1ccc(F)cc1Br)N1CCc2ccccc21	.	.	51.2	.
COc1cc(C(=O)Nc2ccc3c(c2)OCCO3)ccc1OC(C)C	.	.	54.3	.
CCOC(=O)N1CCN(C(=O)C2CCCN(Cc3nc(-c4ccc(Cl)cc4)oc3C)C2)CC1 (stereo unspecified)	.	.	.	48.9
COCCOC(=O)C1=C(C)N=C2SCCC(=O)N2C1c1ccc(OC(=O)c2ccco2)cc1 (stereo unspecified)	.	.	.	/
COc1ccc(/C=C/C(O)=C2/C(=O)N(C)C3(C)CC2c2ccccc2O3)cc1 (stereo unspecified)	.	.	.	.
CCOC(=O)C1=C(C)NC(=O)NC1c1ccc2c(c1)OCCO2 (stereo unspecified)	.	.	.	.
O=C(Nc1cnc2ccccc2c1)N1CCCCC1	.	72.0	.	.
Cc1cc(N)n2ncc(-c3cccc(Br)c3)c2n1	.	.	59.3	.
CC(C)c1ccc(S(=O)(=O)N2CCN(C(=O)c3cccc(F)c3)CC2)cc1	.	.	.	.
O=C(NCCc1ccccc1)c1cnc2sccn2c1=O	.	83.6	.	.
Oc1ccc2cccnc2c1	.	.	.	.
O=c1oc2ccccc2n1CSc1nc2ccccc2s1	.	66.1	52.1	.
c1ccc2c(c1)c1c3n2CCNC3CCC1 (stereo unspecified)	.	.	.	.
CCCCCCN1CC(O)=C(c2nc3ccccc3[nH]2)C1=N	.	.	.	.
CC(C)=CCCC(C)NC(=O)NC1CCCCC1 (stereo unspecified)	.	.	.	.
SMILES	HEK293 NFkB inh	RORa activator	SF1 activator	Jurkat viability
O=C(CC(=O)c1ccccc1)Nc1ccc2c(c1)OCCO2	.	.	60.8	.
O=C(CSc1nc2ccccc2o1)Nc1nc2ccccc2s1	.	.	50.2	.
COCC(=O)Nc1ccc(N(C)C)cc1	.	.	.	.
CSc1cccc(NC(=O)Nc2ccccc2)c1	.	63.4	50.1	.
c1ccc(-c2nc3ccccc3o2)nc1	.	.	.	.
CCCCN1CC(O)=C(c2nc3ccccc3s2)C1=N	.	.	73.7	.
Brc1ccc(-c2nc(-c3ccncc3)no2)o1	.	.	50	.
CCSc1nnc(NC(=O)c2cnccn2)s1	.	.	.	.
O=C(COC(=O)C1CC1)c1c[nH]c2ccccc12	.	106.1	.	.
O=C(Nc1ccc2c(c1)CCC2)c1cnccn1	.	.	55	.
OCCSc1c(F)c(SCCO)c(SCCO)c(F)c1SCCO	.	.	.	.
Cc1ccc2c(c1)c1c3n2CCCNC3CCC1 (stereo unspecified)	.	54.1	.	.
CCC(=O)Nc1cccc(-c2nc3ccccc3o2)c1	.	.	.	.
CCN(CC)S(=O)(=O)c1ccc(Nc2nc3ccccc3n3nnnc23)cc1	.	70.2	.	.
CCCc1nc2ccccc2c(=O)n1/N=C/c1c(C)[nH]n(-c2ccc(C)cc2)c1=O	.	.	.	.
COc1ccccc1-c1nnc(Nc2nc3c(OC)cccc3s2)o1	.	.	.	86.7
CC1CC(C)CN(S(=O)(=O)c2ccc(C(=O)NCCCn3ccnc3)cc2)C1 (stereo unspecified)	.	.	.	101
Cc1nnc(NC2=NCCC2)o1	.	.	.	.
CCOC(=O)c1ccccc1NC(=O)Cn1cnc2c(cnn2C(C)(C)C)c1=O	.	.	.	.
CC(C)C(=O)Nc1cccc(NC(=O)CCN2C(=O)c3ccccc3S2(=O)=O)c1	.	.	.	.
COc1cc(Cl)ccc1NC(=O)COc1ccccc1C(=O)N1CCN(c2ccc(O)cc2)CC1	.	.	.	.
